Values after ≈ are worked out from the molar mass of the structure shown.
How the values were obtained:
[1] = system: Human immunodeficiency virus 1; test: Antiviral activity against HIV1 NL4-3 assessed as inhibition of viral infection in human TZM-bl cells measured after 1 day by luciferase reporter gene assay; type: functional, organism-based; details: Human immunodeficiency virus 1, NL4-3, TZM-bl, 24 h
[2] = system: Human immunodeficiency virus 1; test: Resistance index, ratio of EC50 for rilpivirine resistant HIV1 harboring reverse transcriptase E138K mutant infected in human TZM-bl cells to EC50 for HIV1 NL4-3 infected in human TZM-bl cells; type: functional
[3] = system: Human immunodeficiency virus 1; test: Resistance index, ratio of EC50 for […] resistant HIV1 A17 harboring reverse transcriptase K103N/Y181C double mutant infected in human MT2 cells to EC50 for HIV1 3B infected in human MT2 cells; type: functional
Procedure, shortened: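 Fold change is EC50 against A17 (K103N/Y181C) divided by EC50 against IIIB. Both are from the MT-2 assay: 100 TCID50 virus, overnight exposure to compound, then compound-free medium, and day-4 p24 ELISA.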

[4] = Selectivity index, ratio of CC50 for human TZM-bl cells to EC50 for HIV1 3B infected in human MT2 cells; type: toxicity, cell-based
[5] = system: Human immunodeficiency virus 1; test: Antiviral activity against […] resistant HIV1 A17 harboring reverse transcriptase K103N/Y181C double mutant infected in human MT2 cells measured on day 4 post infection by p24 ELISA method; type: functional, organism-based; details: Human immunodeficiency virus 1, A17, MT2, 96 h
Procedure, shortened: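 MT-2 cells (10^4 per well) were infected with 100 TCID50 of IIIB or A17 in RPMI 1640 with 10% FBS, with or without graded compound concentrations, overnight. Medium was then replaced with compound-free medium. On day 4, supernatant was mixed with an equal volume of 5% Triton X-100 and p24 was quantified by ELISA. EC50 was calculated from percent inhibition of p24 production.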

[6] = system: Human immunodeficiency virus 1; test: Antiviral activity against rilpivirine resistant HIV1 harboring reverse transcriptase E138K mutant assessed as inhibition of viral infection in human TZM-bl cells measured after 1 day by luciferase reporter gene assay; type: functional, organism-based; details: Human immunodeficiency virus 1, TZM-bl, 24 h
[7] = Cytotoxicity against human TZM-bl cells assessed as reduction in cell viability after 1 day by CytoTox-Glo assay; type: cell-based; details: for CC50: tzm, 24 h; for CC50 at 24 h: TZM-bl cells
Procedure, shortened: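 TZM-bl cells exposed to graded compound concentrations for 1 day, run in parallel with the antiviral assay. Viability read by CytoTox-Glo following the manufacturer's protocol.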

[8] = system: Human immunodeficiency virus 1; test: Antiviral activity against HIV1 3B infected in human MT2 cells measured on day 4 post infection by p24 ELISA method; type: functional, organism-based; details: Human immunodeficiency virus 1, 3B, MT2, 96 h
[9] = system: Human immunodeficiency virus 1; test: Resistance index, ratio of EC50 for rilpivirine resistant HIV1 harboring reverse transcriptase K101E mutant infected in human TZM-bl cells to EC50 for HIV1 NL4-3 infected in human TZM-bl cells; type: functional
Liver microsome = test: Half life in human liver microsomes at 1 uM by LC-MS analysis; type: ADME
Procedure, shortened: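 Compound at 1 µM final with 0.1 mg/mL human liver microsomes, 5 mM MgCl2, 1.0 mM NADPH in 0.1 M potassium phosphate pH 7.4 at 37 °C. Quenched with ice-cold acetonitrile at 0, 5, 15, 30 and 45 min, in duplicate. Parent measured by LC-MS/MS (MRM, ESI).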

[10] = Metabolic stability in human liver microsomes assessed as parent compound remaining at 1 uM incubated for 30 mins in presence of NADPH by LC-MS analysis; type: ADME; details: read-out: Stability
Procedure, shortened: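 Compound at 1 µM final with 0.1 mg/mL human liver microsomes, 5 mM MgCl2, 1.0 mM NADPH in 0.1 M potassium phosphate pH 7.4 at 37 °C. Parent measured by LC-MS/MS (MRM, ESI).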

[11] = n-octanol-water partition coefficient, logP of compound at pH 7.4 stirred for 24 hrs followed by overnight incubation by HPLC analysis; type: physicochemical
[12] = Aqueous solubility in 0.01 M Hcl at pH 2 at 10 mg/ml after 4 hrs by UV-HPLC method; type: physicochemical; details: buffer, pH 2, 4 h
[13] = Aqueous solubility in pH 7.4 phosphate buffer at 10 mg/ml after 4 hrs by UV-HPLC method; type: physicochemical; details: pH 7.4, 4 h
[14] = system: Human immunodeficiency virus 1; test: Antiviral activity against HIV1 NL4-3 harboring reverse transcriptase E138K mutant assessed as inhibition of viral infection in human TZM-bl cells measured after 1 day by luciferase reporter gene assay; type: functional, organism-based; details: Human immunodeficiency virus 1, NL4-3, TZM-bl, 24 h
Procedure, shortened: (§1)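 Single-round infection of TZM-bl cells with 800 TCID50 of NL4-3 or its RT-mutant variants, with compound at various concentrations. After 1 day, medium was replaced by Bright Glo reagent and luminescence was read.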

[15] = system: Human immunodeficiency virus 1; test: Antiviral activity against HIV1 NL4-3 harboring reverse transcriptase K101E mutant assessed as inhibition of viral infection in human TZM-bl cells measured after 1 day by luciferase reporter gene assay; type: functional, organism-based; details: Human immunodeficiency virus 1, NL4-3, TZM-bl, 24 h; procedure, shortened: as §1
[16] = system: Human immunodeficiency virus 1; test: Resistance index, ratio of EC50 for HIV1 NL4-3 harboring reverse transcriptase E138K mutant infected in human TZM-bl cells to EC50 for HIV1 NL4-3 infected in human TZM-bl cells; type: functional
[17] = system: Human immunodeficiency virus 1; test: Resistance index, ratio of EC50 for multidrug resistant HIV1 harboring reverse transcriptase L74V/M41L/V106A/T215Y multimutant infected in human TZM-bl cells to EC50 for HIV1 NL4-3 infected in human TZM-bl cells; type: functional
[18] = system: Human immunodeficiency virus 1; test: Antiviral activity against multidrug resistant HIV1 harboring reverse transcriptase L74V/M41L/V106A/T215Y multimutant assessed as inhibition of viral infection in human TZM-bl cells measured after 1 day by luciferase reporter gene assay; type: functional, organism-based; details: Human immunodeficiency virus 1, TZM-bl, 24 h
[19] = system: Human immunodeficiency virus 1; test: Resistance index, ratio of EC50 for HIV1 NL4-3 harboring reverse transcriptase K101E mutant infected in human TZM-bl cells to EC50 for HIV1 NL4-3 infected in human TZM-bl cells; type: functional

Row | Compound | EC50 [1] [nM] | Ratio EC50 [2] | Ratio EC50 [3] | Ratio CC50/EC50 [4] | EC50 [6] [nM] | CC50 [7] [µM] | EC50 [8] [nM] | t1/2 (Liver microsome) [min] | remaining at 0.5 h, 1 µM [10] [%] | logD at 24 h [11] | solubility [12] [µg/mL] | solubility [13] [µg/mL] | further results
1 | Cc1cc(CCC#N)cc(C)c1Oc1cc(Nc2ccc(C#N)cc2)c(N)cc1Cl | 11.3 | 1.7 | 2.7 | 6303 | 19.7 | 10.4 | 1.65 | – | – | – | – | – | EC50 [5]: 4.49 nM; Ratio EC50 [9]: 3.3
2 | CNC(=O)c1cc(N)c(Nc2ccc(C#N)cc2)cc1Oc1c(Br)cc(CCC#N)cc1OC | 5.58 | 2.2 | 14 | 24952 | 12.5 | 52.4 | 2.1 | 139 | 75.7 | 3.16 | 25.8 (≈ 49.6 µM) | 3.38 (≈ 6.5 µM) | EC50 [5]: 29.3 nM
3 | CNC(=O)c1cc(N)c(Nc2ccc(C#N)cc2)cc1Oc1c(OC)cc(CCC#N)cc1OC | 178 | – | – | 311 | – | 42.6 | 137 | – | – | – | – | – | –
4 | Cc1cc(CCC#N)cc(C)c1Oc1cc(Nc2ccc(C#N)cc2)c(N)cc1C(=O)N(C)C | 6.16 | 1.9 | 45 | 24025 | 11.7 | 38.2 | 1.59 | 99 | 72.2 | 2.86 | 65.1 (≈ 144 µM) | 1.08 (≈ 2.38 µM) | EC50 [5]: 72.2 nM
5 | COC(=O)c1cc(N)c(Nc2ccc(C#N)cc2)cc1Oc1c(OC)cc(CCC#N)cc1OC | 102 | – | – | 389 | – | 128 | 329 | – | – | – | – | – | –
6 | CCOCc1cc(N)c(Nc2ccc(C#N)cc2)cc1Oc1c(C)cc(CCC#N)cc1C | 14.3 | 6.2 | 12 | 51596 | 88.4 | 194 | 3.76 | – | – | – | – | – | EC50 [5]: 46.6 nM
7 | CNC(=O)OCc1cc(N)c(Nc2ccc(C#N)cc2)cc1Oc1c(C)cc(CCC#N)cc1C | 16 | 5.8 | – | 5625 | 93.8 | 46.8 | 8.32 | – | – | – | – | – | –
8 | Cc1cc(CCC#N)cc(C)c1Oc1cc(Nc2ccc(C#N)cc2)c(N)cc1C(=O)NC1CC1 | 2 | 11 | – | 12630 | 22.1 | 121 | 9.58 | – | 63.2 | 2.61 | 141 (≈ 303 µM) | 1.94 (≈ 4.17 µM) | –
9 | CCNC(=O)c1cc(N)c(Nc2ccc(C#N)cc2)cc1Oc1c(C)cc(CCC#N)cc1C | 4.63 | 1.9 | – | 6140 | 8.59 | 105 | 17.1 | 173 | 85.2 | 3.63 | 69.4 (≈ 153 µM) | 1.08 (≈ 2.38 µM) | Ratio EC50 [9]: 4
10 | Cc1cc(CCC#N)cc(C)c1Oc1cc(Nc2ccc(C#N)cc2)c(N)cc1Br | 3.26 | – | – | – | 65.2 | 84.8 | 0.49 | 50 | 58.3 | > 5 | 0.25 (≈ 0.542 µM) | 0.12 (≈ 0.26 µM) | EC50 [5]: 13.9 nM
11 | CC(=O)OCc1cc(N)c(Nc2ccc(C#N)cc2)cc1Oc1c(C)cc(CCC#N)cc1C | 3.3 | 12 | 3.4 | – | 39.1 | 44.8 | – | 10.2 | 3 | 2.84 | – | – | –
12 | Cc1cc(CCC#N)cc(C)c1Oc1cc(Nc2ccc(C#N)cc2)c(N)cc1COC(=O)C1CC1 | 1.63 | 14 | – | 1818 | 23.3 | 42.2 | 23.2 | 11.7 | 4.18 | 2.51 | 1.24 (≈ 2.58 µM) | 1.64 (≈ 3.41 µM) | –
13 | COC(=O)c1cc(N)c(Nc2ccc(C#N)cc2)cc1Oc1c(Br)cc(CCC#N)cc1OC | 5.19 | 1.9 | – | > 82787 | 9.98 | 10.1 | < 0.122 | 139 | 81.5 | 2.85 | 1.73 (≈ 3.32 µM) | 0.2 (≈ 0.384 µM) | –
14 | Cc1cc(CCC#N)cc(C)c1Oc1cc(Nc2ccc(C#N)cc2)c(N)cc1CN(C)C | 2.73 | 8.6 | 1.1 | 11019 | 23.4 | 23.8 | 2.16 | 231 | 93.3 | 2.52 | 260 (≈ 591 µM) | 23.4 (≈ 53.2 µM) | EC50 [5]: 2.46 nM
15 | Cc1cc(CCC#N)cc(C)c1Oc1cc(Nc2ccc(C#N)cc2)c(N)cc1CNC1CC1 | 0.53 | 48 | – | 4080 | 25.7 | 25.5 | 6.25 | 99 | 78.4 | 3.69 | 276 (≈ 611 µM) | 13.6 (≈ 30.1 µM) | –
16 | Cc1cc(/C=C/C#N)cc(C)c1Nc1ccnc(Nc2ccc(C#N)cc2)n1 [RILPIVIRINE] | – | – | – | – | – | – | – | 116 | 80.2 | > 5 | – | – | CC50 at 24 h [7]: > 30 µM
17 | Cc1cc(CCC#N)cc(C)c1Oc1cc(Nc2ccc(C#N)cc2)c(N)cc1CN1CCN(C)CC1 | 115 | – | – | – | – | – | – | – | – | – | – | – | –
18 | Cc1cc(CCC#N)cc(C)c1Oc1cc(Nc2ccc(C#N)cc2)c(N)cc1C(=O)NC(C)C | 72.6 | – | – | 3857 | – | 184 | 47.7 | – | – | – | – | – | –
19 | Cc1cc(CCC#N)cc(C)c1Oc1ccc(N)c(Nc2ccc(C#N)cc2)c1 | 16 | 7.1 | – | > 17241 | 113 | – | 11.6 | – | – | – | – | – | CC50 at 24 h [7]: > 200 µM
20 | COCc1cc(N)c(Nc2ccc(C#N)cc2)cc1Oc1c(C)cc(CCC#N)cc1C | 1.45 | 9.2 | 0.9 | – | 13.3 | – | – | 231 | 90.8 | 3.25 | – | – | CC50 at 24 h [7]: > 200 µM
21 | COc1cc(/C=C/C#N)cc(Br)c1Oc1ccc(N)c(Nc2ccc(C#N)cc2)n1 | 3.25 | – | – | – | – | – | – | – | – | – | – | – | EC50 [14]: 3.5 nM; EC50 [15]: 3.5 nM; Ratio EC50 [16]: 1.1; Ratio EC50 [17]: 1.1; EC50 [18]: 3.5 nM; Ratio EC50 [19]: 1.1

From ChEMBL document CHEMBL3808367, “Novel HIV-1 Non-nucleoside Reverse Transcriptase Inhibitor Agents: Optimization of Diarylanilines with High Potency against Wild-Type and Rilpivirine-Resistant E138K Mutant Virus” (J Med Chem, 2016)
